What was measured:
[1] = test system: K562; experiment: Cytotoxicity against human K562 cells after 72 hrs by MTT assay; assay type: functional, cell-based; conditions: K562, 72 h
Method in brief: (§1)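 Cells are exposed to compound for 72 h, and viability is then read by MTT assay. IC50 is reported as the mean of 3 independent measurements with SD. hFB-hTERT6 is a non-malignant human skin fibroblast line.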

[2] = test system: Streptomyces fradiae; experiment: Antibacterial activity against Streptomyces fradiae ATCC 19609 at 0.1 nmol/disk after 24 hrs; assay type: functional
Method in brief: (§2)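 Disk diffusion assay. Streptomyces fradiae spores are mixed into MG soft agar (0.7% agar, pH 7.5) and poured over MG agar plates (2% agar), 10⁷ spores per dish. After the agar sets, paper disks impregnated with compound are placed on the plates. Plates are incubated 24 h at 28 °C, and the diameter of the growth-inhibition halo around each disk is measured.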

[3] = test system: HCT-116; experiment: Cytotoxicity against human HCT116 cells after 72 hrs by MTT assay; assay type: functional, cell-based; conditions: HCT-116, 72 h; method in brief: as §1
[4] = test system: Streptomyces fradiae; experiment: Antibacterial activity against Streptomyces fradiae ATCC 19609 at 1 nmol/disk after 24 hrs; assay type: functional; method in brief: as §2
[5] = Cytotoxicity against human hFB-hTERT6 cells after 72 hrs by MTT assay; assay type: cell-based; conditions: hFB-hTERT6, 72 h; method in brief: as §1
[6] = test system: Streptomyces fradiae; experiment: Antibacterial activity against Streptomyces fradiae ATCC 19609 at 10 nmol/disk after 24 hrs; assay type: functional; method in brief: as §2
[7] = test system: Streptomyces fradiae; experiment: Antibacterial activity against Streptomyces fradiae ATCC 19609 at 100 nmol/disk after 24 hrs; assay type: functional; method in brief: as §2
[8] = test system: Streptomyces fradiae; experiment: Antibacterial activity against Streptomyces fradiae ATCC 19609 at 0.001 nmol/disk after 24 hrs; assay type: functional
Method in brief: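 Disk diffusion on S. fradiae: spore suspension mixed into MG soft agar (0.7%), pH 7.5, poured over MG agar (2%) at 10⁷ spores per dish; after solidification, paper disks carrying test compound laid on lawn; grown 24 h at 28 °C; growth-inhibition halo diameter around disks measured.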

Compound | IC50 [1] | diameter of the inhibition zone (DIZ) [2] | IC50 [3] | diameter of the inhibition zone (DIZ) [4] | IC50 [5] | diameter of the inhibition zone (DIZ) [6] | diameter of the inhibition zone (DIZ) [7] | diameter of the inhibition zone (DIZ) [8]
CC[C@H]1/C=C/C=C/C[C@@H](C)[C@H](O)[C@@](C)(O)C(=O)[C@@H](C)[C@H](O)[C@@H](C)C(=O)[C@@H](C)[C@H](O)[C@@H](C)/C=C/C(=O)O[C@@H]2[C@H](C)[C@H](CC1)O[C@]1(CC[C@H](C)[C@H](C[C@@H](C)OS(C)(=O)=O)O1)[C@H]2C | 5800 nM | 9.5 mm | 6400 nM |  |  |  |  | 
CC[C@H]1/C=C/C=C/C[C@@H](C)[C@H](O)[C@@](C)(O)C(=O)[C@@H](C)[C@H](O)[C@@H](C)C(=O)[C@@H](C)[C@H](O)[C@@H](C)/C=C/C(=O)O[C@@H]2[C@H](C)[C@H](CC1)O[C@]1(CC[C@H](C)[C@H](C[C@H](C)N=[N+]=[N-])O1)[C@H]2C | 140 nM |  | 200 nM | 7.5 mm | 1900 nM |  |  | 
CC[C@H]1/C=C/C=C/C[C@@H](C)[C@H](O)[C@@](C)(O)C(=O)[C@@H](C)[C@H](O)[C@@H](C)C(=O)[C@@H](C)[C@H](O)[C@@H](C)/C=C/C(=O)O[C@@H]2[C@H](C)[C@H](CC1)O[C@]1(CC[C@H](C)[C@H](C[C@H](C)n3cc(-c4ccccc4)nn3)O1)[C@H]2C | 150 nM | 7.5 mm |  |  | 3000 nM |  |  | 
CC[C@H]1/C=C/C=C/C[C@@H](C)[C@H](O)[C@@](C)(O)C(=O)[C@@H](C)[C@H](O)[C@@H](C)C(=O)[C@@H](C)[C@H](O)[C@@H](C)/C=C/C(=O)O[C@@H]2[C@H](C)[C@H](CC1)O[C@]1(CC[C@H](C)[C@H](C[C@H](C)n3cc(C(=O)OC)nn3)O1)[C@H]2C | 150 nM |  |  |  | 2000 nM | 8 mm |  | 
CC[C@H]1/C=C/C=C/C[C@@H](C)[C@H](O)[C@@](C)(O)C(=O)[C@@H](C)[C@H](O)[C@@H](C)C(=O)[C@@H](C)[C@H](O)[C@@H](C)/C=C/C(=O)O[C@@H]2[C@H](C)[C@H](CC1)O[C@]1(CC[C@H](C)[C@H](C[C@H](C)n3cc(C(=O)O)nn3)O1)[C@H]2C | > 12500 nM |  |  |  | > 50000 nM |  | 8 mm | 
CC[C@H]1/C=C/C=C/C[C@@H](C)[C@H](O)[C@@](C)(O)C(=O)[C@@H](C)[C@H](O)[C@@H](C)C(=O)[C@@H](C)[C@H](O)[C@@H](C)/C=C/C(=O)O[C@@H]2[C@H](C)[C@H](CC1)O[C@]1(CC[C@H](C)[C@H](C[C@H](C)n3cc(C(=O)NCCN(C)C)nn3)O1)[C@H]2C | 220 nM |  | 700 nM | 8 mm | 2000 nM |  |  | 
CC[C@@H]1/C=C/C=C/C[C@H](C)[C@H](O)[C@](C)(O)C(=O)[C@H](C)[C@@H](O)[C@H](C)C(=O)[C@H](C)[C@@H](O)[C@H](C)/C=C/C(=O)O[C@H]2[C@@H](C)[C@@H](CC1)O[C@@]1(CC[C@@H](C)[C@@H](C[C@H](C)O)O1)[C@@H]2C [OLIGOMYCIN A] | 160 nM |  | 1000 nM |  | 7500 nM |  |  | 10 mm

Reference: ChEMBL document CHEMBL2384900, “Synthesis and cytotoxicity of oligomycin A derivatives modified in the side chain” (Bioorg Med Chem, 2013)
